Results gathered from unrelated publications.
Compare with care: the assays were run in different laboratories.
Target: Interleukin-1 receptor-associated kinase 1 (IRAK1, Homo sapiens, UniProt P51617)

O=C(c1ccc(Nc2ncc(Cl)c(-c3cc4ccccc4s3)n2)cc1)N1CCC(N2CCCC2)CC1 — remaining binding (binding, competition with immobilised ligand; 1 µM): 0%
CN(C)c1nccc(-c2cnc3ncccn23)n1 — remaining binding (binding; 1 µM): 65%
CCC(=O)N[C@@H]1CC[C@H](C(=O)N(C)c2ccc(-c3nc4ccccc4o3)cc2)C1 — remaining binding (cell-free assay, competition with immobilised ligand; 1 µM): 100%
CN(C)c1ncc(F)c(-c2cnn3ncccc23)n1 — remaining binding (binding; 1 µM): 66%
O=C(NCCCN1CCOCC1)c1ccc(Nc2ncc(Cl)c(-c3ccc(Cl)s3)n2)cc1 — remaining binding (binding, competition with immobilised ligand; 1 µM): 0.15%
CCN1CCN(Cc2ccc(C(=O)Nc3ccc(C)c(Oc4ccc5c(c4)CC(=O)N5)c3)cc2C(F)(F)F)CC1 — remaining binding (binding, competition with immobilised ligand; 1 µM): 100%
COc1ccc2cc(OCC3(C(=O)O)CN(C(=O)c4ccc(F)cc4)C3)ccc2c1 — remaining binding (cell-free assay, competition with immobilised ligand; 1 µM): 100%
CN(c1nccc(-c2cnn3ncccc23)n1)C1CC1 — remaining binding (binding; 1 µM): 100%
FC(F)(F)Oc1cccc(-c2cnc3ccc(-c4ccncc4)nn23)c1 — remaining binding (cell-free assay, competition with immobilised ligand; 5 µM): 10%
N[C@@H]1CCN(c2nccc(-c3cnn4ncccc34)n2)C1 — remaining binding (binding; 1 µM): 100%
COc1cnc(Nc2cccc(S(N)(=O)=O)c2)nc1N1CCN(c2ccccc2)C(=O)C1 — remaining binding (binding, competition with immobilised ligand; 1 µM): 55%
O=S(=O)(NC1CCC(c2cc(F)ccc2F)(S(=O)(=O)c2ccc(Cl)cc2)CC1)C(F)(F)F (stereo not drawn) — remaining binding (cell-free assay, competition with immobilised ligand; 1 µM): 93%
C=CC(=O)N1CCC(C(=O)NCC(=O)N2CCN(c3nc(-c4cnc(N)nc4C(F)F)nc(N4CCOCC4)n3)CC2)CC1 — remaining binding (binding, competition with immobilised ligand; 1 µM): 100%
C[C@@H]1CCN(c2nccc(-c3cnn4ncccc34)n2)C1 — remaining binding (binding; 1 µM): 98%
CCS(=O)(=O)c1cc2cc(C[C@](O)(CC(C)(C)c3ccc(F)cc3C(N)=O)C(F)(F)F)[nH]c2cn1 — remaining binding (cell-free assay, competition with immobilised ligand; 1 µM): 99%
O=C(c1ccc(Nc2nccc(-c3cc4ccccc4s3)n2)cc1)N1CCC(N2CCCC2)CC1 — remaining binding (binding, competition with immobilised ligand; 1 µM): 3.2%
Cc1c(NC(=O)c2cc(C(N)=O)nc3cc(F)ccc23)c(C(F)(F)F)nn1Cc1ccc(C(C)(C)C)cc1 — remaining binding (cell-free assay, competition with immobilised ligand; 1 µM): 100%
CN(CCCC(F)(F)F)c1nccc(-c2cnn3ncccc23)n1 — remaining binding (binding; 1 µM): 100%
C[C@@H](c1ccc(-n2cnc3c(N)ncnc32)cc1)N1CCc2nn(C)c(Cc3ccccc3)c2C1=O — remaining binding (binding, competition with immobilised ligand; 0.1 µM): 69%
C[C@H](c1cccc(C#N)c1)n1cc(Cl)cc(C(N)=O)c1=N — remaining binding (cell-free assay, competition with immobilised ligand; 1 µM): 71%
O=C(NCC1CCOCC1)c1n[nH]cc1NC(=O)c1c(F)cccc1F — remaining binding (binding, competition with immobilised ligand; 1 µM): 98%
